Measured values published in ChEMBL document CHEMBL3046104, “Antifeedant diterpenoids against Tribolium castaneum from the stems and twigs of Ceriops tagal (Rhizophoraceae)” (Molecules, 2011).

Columns and labels:
[1] = test system: Tribolium castaneum; experiment: Antifeedant activity against Tribolium castaneum (red flour beetle) assessed as reduction of food consumption after 3 days by flour disk bioassay relative to control; type: functional, organism-based
Summary of the method: (§1)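 Adult T. castaneum from a lab colony kept in the dark at 28–30 °C, 70%–80% RH, starved 24 h. Treated flour disks (36–39 mg) air-dried overnight, then equilibrated 48 h at 28–30 °C. Twenty unsexed, group-weighed adults per vial for 3 days; uneaten disk weighed against controls. Insect-free treated vials corrected for solvent evaporation. Six replicates; 10–1000 ppm; EC50 by linear regression.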

[2] = test system: Tribolium castaneum; experiment: Antifeedant activity against Tribolium castaneum (red flour beetle) assessed as reduction of food consumption at 100 ppm after 3 days by flour disk bioassay relative to control; type: functional; summary of the method: as §1
[3] = test system: Tribolium castaneum; experiment: Antifeedant activity against Tribolium castaneum (red flour beetle) assessed as reduction of food consumption at 30 ppm after 3 days by flour disk bioassay relative to control; type: functional; summary of the method: as §1
[4] = test system: Tribolium castaneum; experiment: Antifeedant activity against Tribolium castaneum (red flour beetle) assessed as reduction of food consumption at 10 ppm after 3 days by flour disk bioassay relative to control; type: functional; summary of the method: as §1
[5] = test system: Tribolium castaneum; experiment: Antifeedant activity against Tribolium castaneum (red flour beetle) assessed as reduction of food consumption at 300 ppm after 3 days by flour disk bioassay relative to control; type: functional; summary of the method: as §1
[6] = test system: Tribolium castaneum; experiment: Antifeedant activity against Tribolium castaneum (red flour beetle) assessed as reduction of food consumption at 1000 ppm after 3 days by flour disk bioassay relative to control; type: functional; summary of the method: as §1

Structure (SMILES)	EC50 [1] [ppm]	level, % of control [2] [%]	level, % of control [3] [%]	level, % of control [4] [%]	level, % of control [5] [%]	level, % of control [6] [%]
CC(=O)O[C@@H]1C[C@H](O)[C@@]23CO[C@@H](O)[C@]1(C)[C@@H]2C[C@@H](O)[C@]1(C)[C@@H]3C(=O)[C@H](OC(C)=O)[C@@]2(C)[C@H](c3ccoc3)C[C@H]3O[C@]321 [TOOSENDANIN]	66					
C=C[C@@]1(C)CC[C@@]2(C)[C@@H](CC[C@@]3(C)[C@@H]2C=C(O)C(=O)[C@]32CO2)C1 [TAGALSIN B]	277.6	65.32	84.17	95.23	47.65	38.85
C=C[C@@]1(C)CC[C@@]2(C)[C@@H](CC[C@](C)(C(C)=O)[C@@H]2CC(=O)O)C1 [TAGALSIN H]	285.4	63.26	73.72	92.86	49.12	35.41
C=C[C@@]1(C)CC[C@@]2(C)[C@@H](CC[C@@]3(C)[C@@H]2C=C(O)C(=O)[C@@]32CO2)C1 [TAGALSIN A]	375.3	73.43	88.28	97.56	53.15	40.05
